According to ChEMBL document CHEMBL4765273 (Eur J Med Chem, 2020):

Assays:
Influenza A virus [1] = assay: Antiviral activity against Influenza A virus (A/goose/Guangdong/SH7/2013(H5N1)) group-1 infected in chicken embryo fibroblast assessed as reduction in viral infection preincubated for 1 hrs followed by fibroblast infection and measured after 72 hrs by hemagglutination titre method; type: functional, organism-based
Influenza A virus [2] = assay: Antiviral activity against Influenza A virus (A/chicken/Hebei/LZF/ 2014(H5N2)) group-2 infected in chicken embryo fibroblast assessed as reduction in viral infection preincubated for 1 hrs followed by fibroblast infection and measured after 72 hrs by hemagglutination titre method; type: functional, organism-based
Influenza A virus [3] = assay: Antiviral activity against Influenza A virus (A/Duck/Guangdong/674/2014 (H5N6)) group-2 infected in chicken embryo fibroblast assessed as reduction in viral infection preincubated for 1 hrs followed by fibroblast infection and measured after 72 hrs by hemagglutination titre method; type: functional, organism-based
Influenza A virus [4] = assay: Antiviral activity against Influenza A virus (A/goose/Jiangsu/1306/2014 (H5N8)) group-1 infected in chicken embryo fibroblast assessed as reduction in viral infection preincubated for 1 hrs followed by fibroblast infection and measured after 72 hrs by hemagglutination titre method; type: functional, organism-based
[5] = Cytotoxicity against chicken embryo fibroblast assessed as reduction in cell viability after 48 hrs by CCK8 assay; parameters: species or system Gallus gallus; conditions: chicken embryo fibroblasts
Method in brief: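 Chicken embryo fibroblasts (1×10^5 cells/mL) were cultured 24 h at 37°C, 5% CO2, washed with serum-free DMEM, then exposed to 2-fold serial compound dilutions in 1% FBS DMEM for 48 h. CCK-8 in 1% FBS DMEM was added for 90 min and absorbance read at 450 nm. CC50 was obtained by curve fitting. Blank and cell controls were included.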

[6] = Inhibition of Influenza A virus (A/goose/Guangdong/SH7/2013(H5N1)) group-1 Neuraminidase N1 preincubated for 10 mins followed by MUNANA substrate addition and measured after 40 to 60 mins by fluorescence method
Method in brief: (§1)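 Virus-derived NA was preincubated 10 min at 37°C with compound in MES buffer. Fluorogenic substrate was added and the reaction run for 40–60 min at 37°C, then stopped with glycine/NaOH. Fluorescence was read at ex 365 / em 460 nm with substrate blanks subtracted. IC50 was taken from percent-inhibition dose-response curves and reported as mean ± SD of three experiments.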

[7] = Inhibition of Influenza A virus (A/chicken/Hebei/LZF/ 2014(H5N2)) group-2 Neuraminidase N2 preincubated for 10 mins followed by MUNANA substrate addition and measured after 40 to 60 mins by fluorescence method; method in brief: as §1
[8] = Inhibition of Influenza A virus (A/Duck/Guangdong/674/2014 (H5N6)) group-2 Neuraminidase N6 preincubated for 10 mins followed by MUNANA substrate addition and measured after 40 to 60 mins by fluorescence method; method in brief: as §1
[9] = Inhibition of Influenza A virus (A/goose/Jiangsu/1306/2014 (H5N8)) group-1 Neuraminidase N8 preincubated for 10 mins followed by MUNANA substrate addition and measured after 40 to 60 mins by fluorescence method; method in brief: as §1

Row | SMILES | IC50 (Influenza A virus [1]) [µM] | IC50 (Influenza A virus [2]) [µM] | IC50 (Influenza A virus [3]) [µM] | IC50 (Influenza A virus [4]) [µM] | CC50 at 48 h [5] [µM] | IC50 [6] [µM] | IC50 [7] [µM] | IC50 [8] [µM] | IC50 [9] [µM]
1 | CCC(CC)O[C@@H]1C=C(C(=O)O)C[C@H](NC(=O)/C=C/c2ccccc2)[C@H]1NC(C)=O | > 10 | > 10 | > 10 | 5.32 | > 200 |  |  |  | 
2 | CCC(CC)O[C@@H]1C=C(C(=O)O)C[C@H](NCc2ccc(C#N)cc2)[C@H]1NC(C)=O | > 10 |  | > 10 | 0.68 | > 200 |  |  |  | 
3 | CCC(CC)O[C@@H]1C=C(C(=O)O)C[C@H](NCc2ncc(-c3ccccc3)s2)[C@H]1NC(C)=O | > 10 | 0.41 | 4.29 | 0.49 | > 200 |  |  |  | 
4 | CCC(CC)O[C@@H]1C=C(C(=O)O)C[C@H](NS(=O)(=O)c2ccc(Cl)cc2)[C@H]1NC(C)=O | > 10 | > 10 | > 10 | 4.76 | > 200 |  |  |  | 
5 | CCC(CC)O[C@@H]1C=C(C(=O)O)C[C@H](NCc2ccc(F)cc2)[C@H]1NC(C)=O | > 10 | 0.11 | 4.57 | 0.52 | > 200 |  |  |  | 
6 | CCC(CC)O[C@@H]1C=C(C(=O)O)C[C@H](NCc2cccc(-c3ccsc3)c2)[C@H]1NC(C)=O |  | 0.07 | 2.62 | 0.056 | > 200 |  |  |  | 
7 | CCC(CC)O[C@@H]1C=C(C(=O)O)C[C@H](NCc2ccc(Br)cc2)[C@H]1NC(C)=O | 2.53 | 0.11 | 1.99 |  | > 200 |  |  |  | 
8 | CCC(CC)O[C@@H]1C=C(C(=O)O)C[C@H](NC/C=C/c2ccc(N(C)C)cc2)[C@H]1NC(C)=O | 1.29 | 0.065 | 2.78 | 0.88 | > 200 |  |  |  | 
9 | CCC(CC)O[C@@H]1C=C(C(=O)O)C[C@H](NC(=O)/C=C/c2ccc(C)cc2)[C@H]1NC(C)=O | > 10 | > 10 | > 10 | 4.76 | > 200 |  |  |  | 
10 | CCC(CC)O[C@@H]1C=C(C(=O)O)C[C@H](NS(=O)(=O)c2ccc(C(C)(C)C)cc2)[C@H]1NC(C)=O | > 10 | > 10 | > 10 |  | > 200 |  |  |  | 
11 | CCC(CC)O[C@@H]1C=C(C(=O)O)C[C@H](NCc2ccc(-c3ccccc3)s2)[C@H]1NC(C)=O | 1.59 | 0.12 | 3.02 | 0.098 | > 200 | 0.264 | 1.1 | 1.74 | 0.0901
12 | CCC(CC)O[C@@H]1C=C(C(=O)O)C[C@H](NS(=O)(=O)c2ccc3ccccc3c2)[C@H]1NC(C)=O | > 10 | > 10 | > 10 | 3.23 | > 200 |  |  |  | 
13 | CCC(CC)O[C@@H]1C=C(C(=O)O)C[C@H](NCc2cccc(F)c2)[C@H]1NC(C)=O | > 10 | 0.14 | 3.87 | 0.49 | > 200 |  |  |  | 
14 | CCC(CC)O[C@@H]1C=C(C(=O)O)C[C@H](NS(=O)(=O)c2ccc(-c3ccccc3)cc2)[C@H]1NC(C)=O | > 10 | > 10 | > 10 | 6.79 | > 200 |  |  |  | 
15 | CCC(CC)O[C@@H]1C=C(C(=O)O)C[C@H](NCc2ccc([N+](=O)[O-])cc2)[C@H]1NC(C)=O | > 10 | 0.21 | 2.16 | 0.42 | > 200 |  |  |  | 
16 | CCC(CC)O[C@@H]1C=C(C(=O)O)C[C@H](NC(=O)/C=C/c2ccc(OC)cc2)[C@H]1NC(C)=O | > 10 | > 10 | > 10 | 8.48 | > 200 |  |  |  | 
17 | CCC(CC)O[C@@H]1C=C(C(=O)O)C[C@H](NCc2ccsc2)[C@H]1NC(C)=O | > 10 | 0.13 | 3.58 | 0.081 | > 200 |  |  |  | 
